Experimental data from ChEMBL document CHEMBL3525931, “Stereoselective interaction of pantoprazole with ABCG2. II. In vitro flux analysis” (Drug Metab Dispos, 2012).

Legend:
[1] = Observed permeability in MDCK2 cells assessed as basolateral to apical transport at 30 uM after 0.5 to 1 hrs by HPLC method; type: ADME, cell-based, Canis lupus familiaris; conditions: dog, mdck-ii
Summary of the method: (§1)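 Mock (empty pcDNA3.1) or rat Abcg2/human ABCG2-transfected MDCKII, G418-selected, seeded on 3.0-μm Transwell filters at 1.0×10^6 cells/well, grown 4 days to TEER >200 Ω·cm². Single isomer loaded apical or basolateral in serum-free Opti-MEM I with 0.2 μCi/ml [3H]mannitol, 37°C 5% CO2. Receiver sampled at 0.5 and 1 h. Quantified by HPLC-UV 290 nm. Permeability = initial rate/(area × donor concentration). Efflux ratio = B→A rate / A→B rate. n = 3, mean ± S.D.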

[2] = Observed permeability in MDCK2 cells assessed as basolateral to apical transport at 10 uM after 0.5 to 1 hrs by HPLC method; type: ADME, cell-based, Canis lupus familiaris; conditions: dog, mdck-ii; summary of the method: as §1
[3] = Observed permeability in MDCK2 cells assessed as basolateral to apical transport at 3 uM after 0.5 to 1 hrs by HPLC method; type: ADME, cell-based, Canis lupus familiaris; conditions: dog, mdck-ii; summary of the method: as §1
ABCG2 [4] = molecular target: T1, ABCG2 (Homo sapiens, UniProt Q9UNQ0); test: Asymmetry efflux ratio in MDCK2 cells expressing human ABCG2 assessed as ABCG2-mediated drug transport ratio at 30 uM after 0.5 to 1 hrs by HPLC method; type: ADME, cell-based; summary of the method: as §1
T1 sequence (Q9UNQ0 whole entry): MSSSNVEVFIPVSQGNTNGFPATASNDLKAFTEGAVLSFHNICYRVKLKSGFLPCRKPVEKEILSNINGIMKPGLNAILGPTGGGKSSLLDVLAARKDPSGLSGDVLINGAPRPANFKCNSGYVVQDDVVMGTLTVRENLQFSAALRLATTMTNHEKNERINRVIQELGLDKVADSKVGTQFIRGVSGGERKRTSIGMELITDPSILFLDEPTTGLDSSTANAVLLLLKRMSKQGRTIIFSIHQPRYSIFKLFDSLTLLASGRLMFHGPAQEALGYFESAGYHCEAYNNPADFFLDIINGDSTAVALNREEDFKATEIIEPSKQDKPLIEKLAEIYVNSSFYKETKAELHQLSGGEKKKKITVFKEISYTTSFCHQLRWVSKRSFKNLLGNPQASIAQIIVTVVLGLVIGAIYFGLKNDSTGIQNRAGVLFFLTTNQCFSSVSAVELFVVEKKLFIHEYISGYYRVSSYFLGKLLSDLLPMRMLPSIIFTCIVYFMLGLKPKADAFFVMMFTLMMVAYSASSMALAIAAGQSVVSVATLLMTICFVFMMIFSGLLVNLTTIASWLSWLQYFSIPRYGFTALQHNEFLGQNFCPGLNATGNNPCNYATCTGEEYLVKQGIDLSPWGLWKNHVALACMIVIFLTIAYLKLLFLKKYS

ABCG2 [5] = molecular target: T2, ABCG2 (Rattus norvegicus, UniProt Q80W57); test: Asymmetry efflux ratio in MDCK2 cells expressing rat ABCG2 assessed as ABCG2-mediated drug transport ratio at 30 uM after 0.5 to 1 hrs by HPLC method; type: ADME, cell-based; summary of the method: as §1
T2 sequence (Q80W57 whole entry): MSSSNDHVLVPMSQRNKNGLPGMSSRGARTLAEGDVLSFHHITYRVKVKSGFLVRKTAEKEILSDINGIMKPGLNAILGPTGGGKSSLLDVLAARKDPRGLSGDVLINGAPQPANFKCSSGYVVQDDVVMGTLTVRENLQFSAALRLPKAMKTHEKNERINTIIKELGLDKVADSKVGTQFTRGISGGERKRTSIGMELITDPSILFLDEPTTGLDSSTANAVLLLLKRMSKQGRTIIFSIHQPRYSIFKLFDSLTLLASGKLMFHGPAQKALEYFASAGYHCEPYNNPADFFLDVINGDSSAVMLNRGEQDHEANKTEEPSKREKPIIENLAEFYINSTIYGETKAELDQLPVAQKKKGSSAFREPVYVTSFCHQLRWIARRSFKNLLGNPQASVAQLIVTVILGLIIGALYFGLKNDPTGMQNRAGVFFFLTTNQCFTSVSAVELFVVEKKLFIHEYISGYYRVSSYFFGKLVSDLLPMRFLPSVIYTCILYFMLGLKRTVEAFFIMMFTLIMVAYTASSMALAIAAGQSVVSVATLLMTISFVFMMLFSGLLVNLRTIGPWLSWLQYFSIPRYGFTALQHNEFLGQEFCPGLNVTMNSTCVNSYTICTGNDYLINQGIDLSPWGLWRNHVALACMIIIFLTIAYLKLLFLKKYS

[6] = Observed permeability in MDCK2 cells assessed as apical to basolateral transport at 10 uM after 0.5 to 1 hrs by HPLC method; type: ADME, cell-based, Canis lupus familiaris; conditions: dog, mdck-ii; summary of the method: as §1
ABCG2 [7] = molecular target: T1, ABCG2; test: Asymmetry efflux ratio in MDCK2 cells expressing human ABCG2 assessed as ABCG2-mediated drug transport ratio at 10 uM after 0.5 to 1 hrs by HPLC method; type: ADME, cell-based; summary of the method: as §1
[8] = molecular target: T3, Broad substrate specificity ATP-binding cassette transporter ABCG2 (Rattus norvegicus, UniProt Q80W57); test: Maximum drug transport rate in MDCK2 cells expressing rat ABCG2 assessed as ABCG2-mediated transport by HPLC method; type: ADME, cell-based; conditions: mdck-ii
T3 sequence (Q80W57 whole entry): T2 sequence (Q80W57 whole entry)
Summary of the method: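 Kinetics came from the same Transwell bidirectional flux runs in rat Abcg2- or human ABCG2-MDCKII, with donor 3–200 μM single isomer. Cellular concentrations were predicted from a three-compartment model using PS_D from mock cells and PS_PC from mannitol. Apparent apical efflux permeability was fitted against predicted cellular concentration by saturable kinetics to give K_M and T_max.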

[9] = molecular target: T4, Broad substrate specificity ATP-binding cassette transporter ABCG2 (Homo sapiens, UniProt Q9UNQ0); test: Observed permeability in MDCK2 cells expressing human ABCG2 assessed as ABCG2-mediated apical to basolateral transport at 30 uM after 0.5 to 1 hrs by HPLC method; type: ADME, cell-based; conditions: mdck-ii; summary of the method: as §1
T4 sequence (Q9UNQ0 whole entry): T1 sequence (Q9UNQ0 whole entry)

ABCG2 [10] = molecular target: T2, ABCG2; test: Asymmetry efflux ratio in MDCK2 cells expressing rat ABCG2 assessed as ABCG2-mediated drug transport ratio at 50 uM after 0.5 to 1 hrs by HPLC method; type: ADME, cell-based; summary of the method: as §1
[11] = molecular target: T3, Broad substrate specificity ATP-binding cassette transporter ABCG2; test: Observed permeability in MDCK2 cells expressing rat ABCG2 assessed as ABCG2-mediated apical to basolateral transport at 30 uM after 0.5 to 1 hrs by HPLC method; type: ADME, cell-based; conditions: mdck-ii; summary of the method: as §1
[12] = Observed permeability in MDCK2 cells assessed as basolateral to apical transport at 50 uM after 0.5 to 1 hrs by HPLC method; type: ADME, cell-based, Canis lupus familiaris; conditions: dog, mdck-ii; summary of the method: as §1
[13] = Observed permeability in MDCK2 cells assessed as apical to basolateral transport at 3 uM after 0.5 to 1 hrs by HPLC method; type: ADME, cell-based, Canis lupus familiaris; conditions: dog, mdck-ii; summary of the method: as §1
[14] = Asymmetry efflux ratio in MDCK2 cells assessed as drug transport ratio at 10 uM after 0.5 to 1 hrs by HPLC method; type: ADME, cell-based, Canis lupus familiaris, MDCK-II; conditions: dog, MDCK; summary of the method: as §1
[15] = molecular target: T4, Broad substrate specificity ATP-binding cassette transporter ABCG2; test: Observed permeability in MDCK2 cells expressing human ABCG2 assessed as ABCG2-mediated apical to basolateral transport at 3 uM after 0.5 to 1 hrs by HPLC method; type: ADME, cell-based; conditions: mdck-ii; summary of the method: as §1
[16] = molecular target: T3, Broad substrate specificity ATP-binding cassette transporter ABCG2; test: Observed permeability in MDCK2 cells expressing rat ABCG2 assessed as ABCG2-mediated apical to basolateral transport at 3 uM after 0.5 to 1 hrs by HPLC method; type: ADME, cell-based; conditions: mdck-ii; summary of the method: as §1
[17] = Observed permeability in MDCK2 cells assessed as apical to basolateral transport at 30 uM after 0.5 to 1 hrs by HPLC method; type: ADME, cell-based, Canis lupus familiaris; conditions: dog, mdck-ii; summary of the method: as §1

Row | Papp [1] [uL/hr/cm2] | Papp [2] [uL/hr/cm2] | Papp [3] [uL/hr/cm2] | efflux ratio at 30 µM (ABCG2 [4]) | efflux ratio at 30 µM (ABCG2 [5]) | Papp [6] [uL/hr/cm2] | efflux ratio at 10 µM (ABCG2 [7]) | Drug transport [8] [nmol/hr.cm2] | Papp [9] [uL/hr/cm2] | efflux ratio at 50 µM (ABCG2 [10]) | Papp [11] [uL/hr/cm2] | Papp [12] [uL/hr/cm2] | Papp [13] [uL/hr/cm2] | efflux ratio at 10 µM [14] | Papp [15] [uL/hr/cm2] | Papp [16] [uL/hr/cm2] | Papp [17] [uL/hr/cm2] | Compound
1 | 123 | 130 | 120 | 3.12 | 1.63 | 123 | 8.06 | 2.49 | 67.6 | 1.26 | 92.5 | 126 | 118 | 1.06 | 16.9 | 7.4 | 116 | COc1ccnc(C[S@+]([O-])c2nc3cc(OC(F)F)ccc3[nH]2)c1OC
2 | 116 | 121 | 117 | 5.5 | 6.16 | 114 | 5.81 | 7.86 | 43.6 | 2.46 | 33.5 | 135 | 116 | 1.07 | 30 | 12.8 | 110 | COc1ccnc(C[S@@+]([O-])c2nc3cc(OC(F)F)ccc3[nH]2)c1OC
